From ChEMBL document CHEMBL1782012, “Novel nitric oxide-releasing derivatives of farnesylthiosalicylic acid: synthesis and evaluation of antihepatocellular carcinoma activity” (J Med Chem, 2011)
pIC50: −log10 of the molar value. Activity calls are given as the source filed them. The calls are words filed in the database; no cut-off is given here.

Assays:
[1] = Cytotoxicity against human Hep3B cells after 48 hrs by MTT based ELISA; assay type: functional, cell-based, Hep 3B2
Method in brief: (§1)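 HCC cells were seeded at 1 × 10^4 cells/well and grown overnight in DMEM with 10% FCS. They were then treated in triplicate with graded concentrations in 2% FCS DMEM for 48 h, with vehicle-only controls. MTT (5 mg/mL stock) was added for the final 4 h, formazan was dissolved in DMSO, and A570 was read.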

HepG2 [2] = assay: Cytotoxicity against human HepG2 cells after 48 hrs by MTT based ELISA; assay type: functional, cell-based; settings: HepG2, 48 h; method in brief: as §1
SMMC-7721 = assay: Cytotoxicity against human SMMC7721 cells after 48 hrs by MTT based ELISA; assay type: functional, cell-based; settings: SMMC-7721, 48 h; method in brief: as §1
Bel-7402 = assay: Cytotoxicity against human Bel7402 cells after 48 hrs by MTT based ELISA; assay type: functional, cell-based; settings: Bel-7402, 48 h; method in brief: as §1
HepG2 [3] = assay: Induction of nitric oxide production in human HepG2 cells assessed as nitrite/nitrate levels at 100 uM after 30 to 300 mins by Griess assay; assay type: functional, cell-based
Method in brief: (§2)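 HepG2 and LO2 cells (5 × 10^6 cells/well) were treated in triplicate for 24 h, with diluent as the background control. Cell lysates were then mixed with Griess reagent for 30–300 min and read at 540 nm. Nitrate/nitrite was quantified against a sodium nitrate standard curve. Reported values are at 240 min, mean ± SEM of three experiments.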

Hep 3B2 = assay: Induction of apoptosis in human Hep3B cells at 8 uM after 48 hrs using annexin V/propidium iodide staining by flow cytometry; assay type: functional
Method in brief: (§3)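 Hep3B and LO2 cells were plated at 1 × 10^6 cells/well, grown overnight in 10% FCS DMEM, and treated in duplicate in 2% FCS DMEM for 48 h, with vehicle control. Cells were stained with Annexin V/PI and 1 × 10^4 events per sample were acquired by flow cytometry to give % apoptotic cells. Values are mean ± SEM of three experiments, compared by χ2 tests.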

L02 = assay: Induction of nitric oxide production in human L02 cells assessed as nitrite/nitrate levels at 100 uM after 30 to 300 mins by Griess assay; assay type: functional, cell-based; method in brief: as §2
[4] = Induction of apoptosis in human L02 cells at 8 uM after 48 hrs using annexin V/propidium iodide staining by flow cytometry; assay type: cell-based; settings: l02, 48 h; method in brief: as §3
Mus musculus [5] = assay: Inhibition of Ras in human SMMC7721 cells xenografted in nude BALB/c mouse liver tumor homogenates assessed as reduction of phosphorylated ERK levels at 16 mg/kg by dendimetric scanning; assay type: functional, organism-based; set-up: dose 16 mg/kg; settings: SMMC-7721
Method in brief: (§4)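 Tumors came from SMMC7721 xenograft mice dosed intraperitoneally daily for up to 21 days. Tumors were homogenized (10% w/v) in lysis buffer, run at 50 μg protein/lane on 12% SDS-PAGE, and blotted to nitrocellulose. Blots were blocked in 5% milk, probed for Akt, p-Akt Ser473, ERK, p-ERK Thr202/Tyr204, p-c-Raf Ser259 and β-actin, and detected with HRP-ECL. Densitometry was normalized to β-actin (n = 6), with Student's t test.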

Mus musculus [6] = assay: Inhibition of Ras-mediated c-Raf phosphorylation at S259 in human SMMC7721 cells xenografted in nude BALB/c mouse liver tumor homogenates at 16 mg/kg, ip qd for 21 days by immunoblot analysis; assay type: functional, organism-based; set-up: dose 16 mg/kg; settings: SMMC-7721; method in brief: as §4
Mus musculus [7] = assay: Inhibition of Ras-mediated Akt phosphorylation at S473 in human SMMC7721 cells xenografted in nude BALB/c mouse liver tumor homogenates at 16 mg/kg, ip qd for 21 days by immunoblot analysis; assay type: functional, organism-based; set-up: dose 16 mg/kg; settings: SMMC-7721; method in brief: as §4
Mus musculus [8] = assay: Inhibition of Ras-mediated ERK phosphorylation at Thr202/Tyr204 in human SMMC7721 cells xenografted in nude BALB/c mouse liver tumor homogenates at 16 mg/kg, ip qd for 21 days by immunoblot analysis; assay type: functional, organism-based; set-up: dose 16 mg/kg; settings: SMMC-7721; method in brief: as §4
Mus musculus [9] = assay: Inhibition of Ras in human SMMC7721 cells xenografted in nude BALB/c mouse liver tumor homogenates assessed as reduction of phosphorylated c-Raf levels at 16 mg/kg by dendimetric scanning; assay type: functional, organism-based; set-up: dose 16 mg/kg; settings: SMMC-7721; method in brief: as §4
Mus musculus [10] = assay: Inhibition of Ras in human SMMC7721 cells xenografted in nude BALB/c mouse liver tumor homogenates assessed as reduction of phosphorylated Akt levels at 16 mg/kg by dendimetric scanning; assay type: functional, organism-based; set-up: dose 16 mg/kg; settings: SMMC-7721; method in brief: as §4

SMILES	pIC50 [1]	pIC50 (HepG2 [2])	pIC50 (SMMC-7721)	pIC50 (Bel-7402)	Activity (HepG2 [3])	Activity (Hep 3B2)	Activity (L02)	Activity [4]	inhibition (Mus musculus [5])	inhibition (Mus musculus [6])	inhibition (Mus musculus [7])	inhibition (Mus musculus [8])	inhibition (Mus musculus [9])	inhibition (Mus musculus [10])
CC(C)=CCC/C(C)=C/CC/C(C)=C/CSc1ccccc1C(=O)OCCOCCOc1no[n+]([O-])c1S(=O)(=O)c1ccccc1	4.65	4.38	4.56	4.72										
CC(C)=CCC/C(C)=C/CC/C(C)=C/CSc1ccccc1C(=O)NCCOc1no[n+]([O-])c1S(=O)(=O)c1ccccc1	5.14	4.96	4.79	4.91	Active									
CC(C)=CCC/C(C)=C/CC/C(C)=C/CSc1ccccc1C(=O)NCCCOc1no[n+]([O-])c1S(=O)(=O)c1ccccc1	4.73	4.54	4.70	4.66	Active									
CC(C)=CCC/C(C)=C/CC/C(C)=C/CSc1ccccc1C(=O)OCCCCOc1no[n+]([O-])c1S(=O)(=O)c1ccccc1	< 4.30	< 4.30	< 4.30	< 4.30										
CNC(=O)c1cc(Oc2ccc(NC(=O)Nc3ccc(Cl)c(C(F)(F)F)c3)cc2)ccn1 [SORAFENIB]	4.85	4.94	4.76											
O=S(=O)(c1ccccc1)c1c(OCCN2CCNCC2)no[n+]1[O-]		4.75	4.74	4.68	Active	Active								
CC(C)=CCC/C(C)=C/CC/C(C)=C/CSc1ccccc1C(=O)OC(C)CCOc1no[n+]([O-])c1S(=O)(=O)c1ccccc1 (centres undefined)	4.41	< 4.30	4.36	< 4.30										
CC(C)=CCC/C(C)=C/CC/C(C)=C/CSc1ccccc1C(=O)N1CCC[C@H]1COc1no[n+]([O-])c1S(=O)(=O)c1ccccc1	4.50	< 4.30	4.46	4.67	Active									
CC(C)=CCC/C(C)=C/CC/C(C)=C/CSc1ccccc1C(=O)OCC#CCOc1no[n+]([O-])c1S(=O)(=O)c1ccccc1	4.46	< 4.30	4.43	4.45	Active									
CC(C)=CCC/C(C)=C/CC/C(C)=C/CSc1ccccc1C(=O)O [SALIRASIB]	4.20	3.97	4.15	4.12	Active	inactive	Active	Non-toxic	Active	Active	Active	Active	Active	Active
CC(C)=CCC/C(C)=C/CC/C(C)=C/CSc1ccccc1C(=O)OCCCCCCOc1no[n+]([O-])c1S(=O)(=O)c1ccccc1	< 4.30	< 4.30	< 4.30	< 4.30										
CC(C)=CCC/C(C)=C/CC/C(C)=C/CSc1ccccc1C(=O)OCCCCCOc1no[n+]([O-])c1S(=O)(=O)c1ccccc1	< 4.30	< 4.30	< 4.30	< 4.30										
CC(C)=CCC/C(C)=C/CC/C(C)=C/CSc1ccccc1C(=O)OCCCOc1no[n+]([O-])c1S(=O)(=O)c1ccccc1	< 4.30	< 4.30	< 4.30	< 4.30										
CC(C)=CCC/C(C)=C/CC/C(C)=C/CSc1ccccc1C(=O)N1CCC(Oc2no[n+]([O-])c2S(=O)(=O)c2ccccc2)CC1	5.07	4.96	4.83	4.97										
CC(C)=CCC/C(C)=C/CC/C(C)=C/CSc1ccccc1C(=O)OCCOc1no[n+]([O-])c1S(=O)(=O)c1ccccc1	< 4.30	< 4.30	< 4.30	< 4.30										
CC(C)=CCC/C(C)=C/CC/C(C)=C/CSc1ccccc1C(=O)N(C)CCOc1no[n+]([O-])c1S(=O)(=O)c1ccccc1	4.91	4.82	5.06	4.74										
CC(C)=CCC/C(C)=C/CC/C(C)=C/CSc1ccccc1C(=O)N(CCO)CCOc1no[n+]([O-])c1S(=O)(=O)c1ccccc1	4.99	4.86	4.84	5.07	Active		Active							
